Consider 52 molecules from ChEMBL document CHEMBL2146472, “Identification and development of the 1,4-benzodiazepin-2-one and quinazoline-2,4-dione scaffolds as submicromolar inhibitors of HAT” (2012).

Structures are written as SMILES. ≈ marks a conversion by molar mass, not a printed value. Calls of active or inactive are those of the source. The rule behind the calls is not given here.

The first test concerns Trypanosoma brucei brucei. The test is described as follows: Antitrypanosomal activity against bloodstream form of Trypanosoma brucei brucei S427 after 48 hrs by Alamar Blue assay. In kind it is functional.
Settings: not given
In a few lines:
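T. b. brucei S427 cultured in HMI-9 with 20% […] FCS, 37 °C, 5% CO2. Compounds from 0.1 M DMSO stocks diluted in HMI-9 (top wells 50, 200 or 400 μM), serially diluted; cells added at 2 × 10⁴ cells/mL. 48 h incubation, then resazurin (Alamar Blue) for further 24 h; fluorescence ex 530/em 590 nm. MIC determined in duplicate.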
In general terms: Alamar Blue is a resazurin reagent that responds to reducing activity.
As a reminder, the MIC is the lowest concentration found to suppress growth. For the molecule `C=CCN1C(=O)CN(CC2CCNCC2)C(=O)c2ccccc21`, the MIC result was “inactive”.

As for `CN1C(=O)CN(CC2CCNCC2)C(=O)c2cc(Cl)ccc21`, the MIC result is “inactive”. Take `CN1C(=O)CN(CC2CCNCC2)C(=O)c2ccccc21`: the MIC result was “inactive”. Turning to `O=C(O)CN1C(=O)CN(CC2CCCCC2)C(=O)c2ccccc21`, the MIC result was “inactive”.

For `O=C(O)CN1C(=O)CN(CC2CCCCC2)C(=O)c2cc(Cl)ccc21`, the MIC result was “inactive”.

The same test, now with this note: S427, 48 h.
On to `O=C1c2ccccc2N(Cc2ccccc2-c2ccccc2)C(=O)CN1CC1CCNCC1`, for which the lowest concentration to inhibit growth (MIC) was 31.2 µM (≈ 13.7 µg/mL). `O=C1c2cc(Cl)ccc2N(CC2CC2)C(=O)CN1CC1CCCCC1`: the MIC turned out to be 31.2 µM (≈ 11.3 µg/mL). Take `C=CCN1C(=O)CN(CC2CCCCC2)C(=O)c2ccccc21`: it took 125 µM (≈ 39.1 µg/mL) to inhibit growth (MIC).

As to `CCOC(=O)CN1C(=O)CN(CC2CCCCC2)C(=O)c2cc(Cl)ccc21`, the MIC came to 62.5 µM (≈ 24.6 µg/mL). Same read-out and setting: in the case of `O=C1c2ccccc2N(CC2CC2)C(=O)CN1CC1CCCCC1` it was 62.5 µM (≈ 20.4 µg/mL). Same read-out and setting: in the case of `O=C1c2ccccc2N(Cc2ccccc2)C(=O)CN1CC1CCCCC1` it was 31.2 µM (≈ 11.3 µg/mL); in that of `CC(C)(C)OC(=O)N1CCC(Cn2c(=O)c3ccccc3n(Cc3ccccc3-c3ccccc3)c2=O)CC1`, 125 µM (≈ 65.7 µg/mL); in that of `O=c1c2cc(Cl)ccc2n(Cc2ccc(-c3ccccc3)cc2)c(=O)n1CC1CCCCC1`, 125 µM (≈ 57.4 µg/mL). Regarding `O=C1c2cc(Cl)ccc2N(Cc2ccccc2-c2ccccc2)C(=O)CN1CC1CCNCC1`, the MIC was found to be 7.8 µM (≈ 3.7 µg/mL). The same measure, in the same setting: in the case of `O=c1c2ccccc2n(Cc2ccccc2-c2ccccc2)c(=O)n1CC1CCCCC1` it was 7.8 µM (≈ 3.31 µg/mL); in that of `CN1C(=O)CN(CC2CCCCC2)C(=O)c2ccccc21`, 125 µM (≈ 35.8 µg/mL); in that of `CCCCN1C(=O)CN(CC2CCNCC2)C(=O)c2ccccc21`, 62.5 µM (≈ 20.6 µg/mL). On the same count and under the same terms, in the case of `O=C1c2ccccc2N(Cc2ccccc2-c2ccccc2)C(=O)CN1CC1CCCCC1` it was 125 µM (≈ 54.8 µg/mL); in that of `CCOC(=O)CN1C(=O)CN(CC2CCCCC2)C(=O)c2ccccc21`, 125 µM (≈ 44.8 µg/mL); in that of `O=C1c2cc(Cl)ccc2N(Cc2ccccc2-c2ccccc2)C(=O)CN1CC1CCCCC1`, 7.8 µM (≈ 3.69 µg/mL). The molecule `C=CCN1C(=O)CN(CC2CCCCC2)C(=O)c2cc(Cl)ccc21` returned an MIC of 62.5 µM (≈ 21.7 µg/mL).

Molecule `O=c1c2ccccc2n(Cc2ccccc2-c2ccccc2)c(=O)n1CC1CCNCC1` registered an MIC of 3.9 µM (≈ 1.66 µg/mL). In turn, `CC(C)(C)OC(=O)N1CCC(Cn2c(=O)c3cc(Cl)ccc3n(Cc3ccccc3-c3ccccc3)c2=O)CC1` came in with an MIC of 7.8 µM (≈ 4.37 µg/mL).

The molecule `Cn1c(=O)n(CC2CCCCC2)c(=O)c2ccccc21` registered an MIC of 62.5 µM (≈ 17 µg/mL). The molecule `CCN1C(=O)CN(CC2CCCCC2)C(=O)c2ccccc21` displayed an MIC of 62.5 µM (≈ 18.8 µg/mL).

Regarding `O=C1c2cc(Cl)ccc2N(Cc2ccc(-c3ccccc3)cc2)C(=O)CN1CC1CCCCC1`, inhibition of growth (MIC) required 3.9 µM (≈ 1.84 µg/mL).

Regarding `CCCCN1C(=O)CN(CC2CCCCC2)C(=O)c2cc(Cl)ccc21`, the MIC was 15.6 µM (≈ 5.66 µg/mL). The same measure, in the same setting: in the case of `O=c1c2cc(Cl)ccc2n(Cc2ccccc2)c(=O)n1CC1CCCCC1` it was 62.5 µM (≈ 23.9 µg/mL); in that of `CCCCn1c(=O)n(CC2CCCCC2)c(=O)c2cc(Cl)ccc21`, 62.5 µM (≈ 21.8 µg/mL). `CC(C)(C)OC(=O)N1CCC(Cn2c(=O)c3cc(Cl)ccc3n(Cc3ccc(-c4ccccc4)cc3)c2=O)CC1` came in with an MIC of 125 µM (≈ 70 µg/mL). Still for that read-out and setting: in the case of `CCN1C(=O)CN(CC2CCCCC2)C(=O)c2cc(Cl)ccc21` it was 62.5 µM (≈ 20.9 µg/mL); in that of `CCOC(=O)Cn1c(=O)n(CC2CCCCC2)c(=O)c2ccccc21`, 31.2 µM (≈ 10.8 µg/mL); in that of `O=C1c2cc(Cl)ccc2N(Cc2ccccc2)C(=O)CN1CC1CCCCC1`, 15.6 µM (≈ 6.19 µg/mL). Consider `O=c1c2ccccc2n(Cc2ccccc2)c(=O)n1CC1CCCCC1`, for which 15.6 µM (≈ 5.44 µg/mL) was the least that counted as inhibitory (MIC). On to `C=CCN1C(=O)CN(CC2CCNCC2)C(=O)c2cc(Cl)ccc21`, for which the MIC was 250 µM (≈ 87 µg/mL). On the same count and under the same terms, in the case of `Cn1c(=O)n(CC2CCCCC2)c(=O)c2cc(Cl)ccc21` it was 31.2 µM (≈ 9.57 µg/mL). In the case of `O=C1c2ccccc2N(Cc2ccccc2)C(=O)CN1CC1CCNCC1`, the MIC turned out to be 250 µM (≈ 90.9 µg/mL). For the molecule `O=C1c2cc(Cl)ccc2N(Cc2ccccc2)C(=O)CN1CC1CCNCC1`, it took 125 µM (≈ 49.7 µg/mL) to inhibit growth (MIC). Molecule `CC(C)(C)OC(=O)N1CCC(Cn2c(=O)c3cc(Cl)ccc3n(Cc3ccccc3)c2=O)CC1` showed an MIC of 62.5 µM (≈ 30.2 µg/mL). The molecule `O=C1c2ccccc2N(Cc2ccc(-c3ccccc3)cc2)C(=O)CN1CC1CCCCC1` showed an MIC of 7.8 µM (≈ 3.42 µg/mL). The same measure, in the same setting: in the case of `CN1C(=O)CN(CC2CCCCC2)C(=O)c2cc(Cl)ccc21` it was 62.5 µM (≈ 20.1 µg/mL); in that of `CCCCN1C(=O)CN(CC2CCCCC2)C(=O)c2ccccc21`, 31.2 µM (≈ 10.3 µg/mL). For the molecule `CCn1c(=O)n(CC2CCCCC2)c(=O)c2cc(Cl)ccc21`, the MIC stood at 15.6 µM (≈ 5 µg/mL). `O=c1c2cc(Cl)ccc2n(Cc2ccccc2-c2ccccc2)c(=O)n1CC1CCNCC1` came in with an MIC of 0.97 µM (≈ 0.446 µg/mL).

With `CCn1c(=O)n(CC2CCCCC2)c(=O)c2ccccc21`, the MIC came to 31.2 µM (≈ 8.93 µg/mL). On the same count and under the same terms, in the case of `CCCCN1C(=O)CN(CC2CCNCC2)C(=O)c2cc(Cl)ccc21` it was 250 µM (≈ 91 µg/mL). The same measure, in the same setting: in the case of `CCCN1C(=O)CN(CC2CCCCC2)C(=O)c2ccccc21` it was 62.5 µM (≈ 19.7 µg/mL); in that of `O=c1c2cc(Cl)ccc2n(Cc2ccccc2)c(=O)n1CC1CCNCC1`, 15.6 µM (≈ 5.99 µg/mL).

`CCCN1C(=O)CN(CC2CCCCC2)C(=O)c2cc(Cl)ccc21` yielded an MIC of 31.2 µM (≈ 10.9 µg/mL). In the case of `O=c1c2cc(Cl)ccc2n(Cc2ccccc2-c2ccccc2)c(=O)n1CC1CCCCC1`, the MIC is 62.5 µM (≈ 28.7 µg/mL). `O=c1c2cc(Cl)ccc2n(Cc2ccc(-c3ccccc3)cc2)c(=O)n1CC1CCNCC1`: the MIC worked out at 0.97 µM (≈ 0.446 µg/mL). `CCOC(=O)Cn1c(=O)n(CC2CCCCC2)c(=O)c2cc(Cl)ccc21` showed an MIC of 250 µM (≈ 94.7 µg/mL).
